These results are taken from ChEMBL document CHEMBL4513216, “Probing the Open Global Health Chemical Diversity Library for Multistage-Active Starting Points for Next-Generation Antimalarials” (ACS Infect Dis, 2020).

The nature of this series: Toxicity liver stage against HepG2, at 10uM. More on the design: test concentration 10 uM, cell line HepG2-A16-CD81EGFP. To be noted: human, HepG2-A16-CD81EGFP cells; read-out: INHIBITION
In kind it is cell-based. The gist of the method: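 Uninfected HepG2-A16-CD81EGFP cells, 3 × 10^3 per well, 1536-well, plated on prespotted compound at 10 μM final, parasite-free screening media added to match infected plates; puromycin 10 μM positive, DMSO 0.5% negative; run in parallel with 48 h PbLuc assay at 37 °C, 5% CO2; viability by CellTiter-Glo luminescence, normalized to controls.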
On to `CCOC(=O)C(C)NC(=O)N1CCN(c2nc3ccccc3n2C)CC1` (configuration not stated), for which the cytotoxicity at 10 µM turned out to be 3.39%.

Turning to `CN(CCc1ccccc1)C(=O)c1cccnc1OCC(F)(F)F`, the cytotoxicity at 10 µM amounted to 13.5%.

Consider `COc1ccc2[nH]c(C(=O)NCC3(N)CCCC3)cc2c1`, for which the cytotoxicity at 10 µM was found to be 4.3%. Then `CCc1c(-c2ccccc2)nc2c(c(C)c(C)n2CCN(C)C)c1N`, with 17.7%; and `O=c1c(NCCCO)c(N2CCN(c3ccccc3)CC2)c1=O`, with -3.66%. Take `Cc1ccc(S(=O)(=O)NCCc2ccoc2)s1`: the cytotoxicity at 10 µM is 2.69%. Under `O=C(CCC(=O)N1CCC(Oc2ncccc2Br)CC1)c1ccccc1` stands 30.4%; under `COc1cccc(OCC(=O)N2CCCSCC2CN2CCOCC2)c1` (configuration not stated), 4.01%; under `O=C(c1ccoc1)N1CC[C@H]2[C@H]1CCN2S(=O)(=O)C1CC1`, -139%. Take `CCOc1ccc(C2SCC(=O)Nc3c2c(=O)[nH]n3C(C)C)cc1` (configuration not stated): the cytotoxicity at 10 µM turned out to be 8.68%. Turning to `Cn1ncc2c1NC(=O)CC2c1ccc(O)cc1` (configuration not stated), the cytotoxicity at 10 µM is 24.3%. With `Cn1cccc1C(=O)NCc1cnc2n1CCN(C(=O)N1CCCC1)C2`, the cytotoxicity at 10 µM was -5.61%. Under `CCN(CC)CCNc1nc(C(C)C)nc2c(C)nn(CC)c12` stands 8.99%; under `Cc1ccn(-c2ccnc(N3CCN(c4ncccn4)CC3)n2)n1`, 13.4%. Under `Cc1ccc(OCCCNC(=O)C2(C)CC(=O)N3C=CC=CC3=N2)cc1` (configuration not stated) stands 0.343%; under `Cc1cc(N(C)C)nc(C2COCCN2Cc2cc(C)on2)n1` (configuration not stated), -3.55%; under `O=C(c1cnco1)N1CCC(Cc2cccc3ncccc23)CC1`, 6.79%. Consider `O=C(CCn1cccn1)N1CCC(c2nnc(-c3ccccn3)o2)CC1`, for which the cytotoxicity at 10 µM is 0.125%. Then `CCCN(C(=O)c1cnc(C)cn1)c1nc2c(s1)CCc1c-2cnn1C`, with -28%; and `COc1cc(CN2CC[C@@]3(CCCO3)[C@@H](O)C2)ccc1F`, with -3.14%.

As to `Cc1cnn(CC(C)NCc2ccc(C#N)cc2F)c1` (configuration not stated), the cytotoxicity at 10 µM is -7.44%. In the case of `CN(CC(=O)NCC(F)(F)F)Cc1cccc2c1OCCO2`, the cytotoxicity at 10 µM is -18.7%. On to `CC(OCC1CC1)C(=O)Nc1nccn1Cc1ccccc1` (configuration not stated), for which the cytotoxicity at 10 µM is -6.79%.

For the molecule `Cc1cc(C(=O)NC(C)Cc2ccc(N(C)C)cc2)n(C)n1` (configuration not stated), the cytotoxicity at 10 µM is 1.19%. On to `O=C(Cc1ccc(F)cc1F)NCC(=O)Nc1ccccn1`, for which the cytotoxicity at 10 µM was 3.24%.

On to `CC(O)CN(C)C(=O)CCNC(=O)OC(C)(C)C` (configuration not stated), for which the cytotoxicity at 10 µM is -5.32%.

On to `COc1ccc(N2CCC(NC(=O)c3sccc3C)CC2)cc1`, for which the cytotoxicity at 10 µM is -2.28%. `CN(CCc1ccccn1)C(=O)Nc1cccnc1N1CCCC1`: the cytotoxicity at 10 µM was -27.2%.

`CC1CCC(NS(=O)(=O)CC(=O)NC(C2CC2)C2CC2)CC1` (configuration not stated): the cytotoxicity at 10 µM was -2.8%. Under `CNc1snc(C)c1C(=O)NC(C)CC(=O)c1cccs1` (configuration not stated) stands -0.227%; under `Cc1cc(CNc2cccc(C(=O)N(C)c3ccccc3)c2)no1`, 2.95%; under `COc1ccc(CCNC(=O)C(C)Nc2cc(C)ccc2C)cc1` (configuration not stated), -5.71%. Then `COc1cc2nc(NCc3scnc3C)nc(N)c2cc1OC`, with 6.34%. Under `CNC(=O)CN1CCC(c2cc(OC)cc(OC)c2)C1` (configuration not stated) stands 4.38%. Turning to `CCN(CC1CN(Cc2c(C)noc2C)CCO1)c1cccnn1` (configuration not stated), the cytotoxicity at 10 µM was -7.99%. Under `CC(O)(CNC(=O)NCc1cccc(-n2cncn2)c1)c1ccco1` (configuration not stated) stands 15%; under `Cc1cnc(CN2CC=C(c3c[nH]c4ncccc34)CC2)o1`, 25%; under `O=S(=O)(CCc1ccccc1)Cc1nc(C2CC2)no1`, 1.03%.

For the molecule `Cc1ccc(CNC(=O)c2c[nH]nc2NC(=O)C2COCCO2)cc1` (configuration not stated), the cytotoxicity at 10 µM is -9.95%.

Take `CCN(C(=O)COC)C(c1ccc(Cl)cc1)c1ccccn1` (configuration not stated): the cytotoxicity at 10 µM was -9.7%.

As for `Cc1cccc(C2(NCCCS(C)(=O)=O)CCCC2)c1`, the cytotoxicity at 10 µM stood at 1.3%. `COc1cccc(CNCc2nnc3n2CC(C(F)(F)F)CC3)c1` (configuration not stated): the cytotoxicity at 10 µM turned out to be 14%. Under `O=C(CCc1ccccn1)N1CCc2cc(Cl)cc(Cl)c2C1` stands -40.9%; under `c1cnn(CC2CN(c3ncnc4sccc34)CCO2)c1` (configuration not stated), 25.1%. Then `CN(C)C(=O)CN1CCO[C@H]2CN(Cc3cccc(F)c3)C[C@H]21`, with -97.2%. Take `Cc1noc([C@@]23CCO[C@@H]2CCN(S(=O)(=O)c2cccnc2)C3)n1`: the cytotoxicity at 10 µM was -103%. In the case of `CCN1CCC2(CC1)CC(NC(=O)c1c[nH]cn1)c1ccccc1O2` (configuration not stated), the cytotoxicity at 10 µM was -103%. On to `Cc1cccc(-c2nnn3c2COC(CNS(=O)(=O)C2CC2)C3)c1` (configuration not stated), for which the cytotoxicity at 10 µM is -110%. Under `CC(C)N1CCC2(CC1)CC(c1cccnc1)C(=O)N2` (configuration not stated) stands -67.2%. Turning to `Cn1ccnc1CN(CCO)C(=O)c1cc2ccccc2o1`, the cytotoxicity at 10 µM is 3.42%. As to `CNc1nc(C(=O)N2CCCC(COc3ccc(F)cc3)C2)cs1` (configuration not stated), the cytotoxicity at 10 µM came out at 8.35%.

In the case of `CCN1CCCC1CN(Cc1cc[nH]n1)CC1CCN(CCOC)CC1` (configuration not stated), the cytotoxicity at 10 µM was -5.14%. Consider `CCCc1nnc2sc(C3CCN(C4CCN(C)CC4)CC3)nn12`, for which the cytotoxicity at 10 µM is -10.6%. Under `Fc1ccc(C(CNc2ccncn2)N2CCCC2)cc1` (configuration not stated) stands 15.9%; under `O=C(c1ncc[nH]1)N1CCC(Cn2cc(-c3cccc(Cl)c3)nn2)CC1`, -12.8%; under `N[C@@H]1c2ccccc2C2(CCN(c3cnc4ccccc4n3)CC2)[C@H]1O`, -2.45%. Consider `CN1CCC(Cc2noc(-c3cccc(OCC(N)=O)c3)n2)CC1`, for which the cytotoxicity at 10 µM is -4.42%. As to `c1ccc(CN2CCCC(CNc3ncnc4c3CCNCC4)C2)cc1` (configuration not stated), the cytotoxicity at 10 µM was -9.89%. For `Cn1c(N2CCOCC2)nc2cc(C(=O)N3CCC(O)(CO)C3)ccc21` (configuration not stated), the cytotoxicity at 10 µM is -4.62%. Then `Cc1cc(CC(C)Nc2nc(C3CCCC3)nc3c2cnn3C)[nH]n1` (configuration not stated), with -6.12%; and `CC(Cn1cncn1)NCCN1CCc2ccccc2C1` (configuration not stated), with -1.27%. Under `Cc1nc(CN2CC[C@@H]3[C@@H](CCC(=O)N3CCc3c[nH]cn3)C2)co1` stands 2.62%. As for `N#CC1CCCN(C(=O)Cn2ncc(N3CCCC3)cc2=O)C1` (configuration not stated), the cytotoxicity at 10 µM is -6.36%.

`CCOc1cccc(CN(Cc2cnn(C)c2)CC(C)C)c1O`: the cytotoxicity at 10 µM was -7%.

Regarding `CN(CCCc1nccn1C)C(=O)C1COc2ccccc2C1` (configuration not stated), the cytotoxicity at 10 µM was -9.1%.

Regarding `c1cncc(CN(CCCn2ccnc2)CC2CCOC2)c1` (configuration not stated), the cytotoxicity at 10 µM was 1.79%. As for `c1cc2ccc(N3CCN(Cc4ccc5c(c4)OCO5)CC3)nc2[nH]1`, the cytotoxicity at 10 µM was -6.07%. Then `CN1N=C(C(=O)N2CCCC(CCc3ccccc3F)C2)CCC1=O` (configuration not stated), with -6.67%; and `O=C(c1cccnc1N1CCOC(c2ccc(Cl)cc2)C1)N1CCCC1` (configuration not stated), with 7.21%.

As to `CN(C(=O)c1cccc(NCC(=O)O)c1)C(C1CC1)C1CC1`, the cytotoxicity at 10 µM was 5.01%. Under `c1coc(CN2CCn3c(nc4ccccc43)C2)c1` stands 21.8%. Consider `Cn1ncc2c(NCCCOc3cccnc3)nc(C3CCCC3)nc21`, for which the cytotoxicity at 10 µM was found to be 2.94%. Consider `CC(CN1CCC2(CC1)c1nc[nH]c1CCN2S(C)(=O)=O)C(F)(F)F` (configuration not stated), for which the cytotoxicity at 10 µM is -8.51%. Then `O=C1CCC2(CCCN(C(=O)c3cscn3)C2)CN1CCc1c[nH]cn1` (configuration not stated), with -13%; and `NC(=O)C1CCN(C(=O)c2cccc(CN3CCOCC3)c2)CC1`, with -20%. Then `Cc1ccccc1N1CCN(C(=O)c2ccc[nH]2)C(C)C1` (configuration not stated), with -8.68%.

Turning to `Cc1cncc(C(=O)NCCSCc2cccs2)c1`, the cytotoxicity at 10 µM was -6.48%. As to `NC(=O)C1CCN(CCc2ccc(NC(=O)C3CC3)cc2)CC1`, the cytotoxicity at 10 µM is -7.72%. For the molecule `CN1CCOC(CNCc2csc(C3CCCC3)n2)C1` (configuration not stated), the cytotoxicity at 10 µM is -0.383%.

In the case of `CS(=O)(=O)N1CCC(NC(=O)COc2ccc(Br)cc2Cl)CC1`, the cytotoxicity at 10 µM came to 3.25%.

On to `Cc1ccc(C(=O)N2CCCC(c3nncn3C)C2)c(C)c1` (configuration not stated), for which the cytotoxicity at 10 µM was -14.1%. Under `C=C(C)COCCNC(=O)C1CCCN1C(C)=O` (configuration not stated) stands -10.7%; under `Cc1nc(CN(C)C2CCN(Cc3sc(C)nc3C)C2)no1` (configuration not stated), -8.99%. Then `CNS(=O)(=O)c1ccc(C(=O)N2CCCC2Cc2ccccc2)o1` (configuration not stated), with -8.53%; and `CCOCCN1CCN(Cc2cccc(C(=O)N(C)C)c2)CC1`, with -13.5%. For `CC(C)(NCC(=O)NCCC#N)c1ccc2c(c1)OCCO2`, the cytotoxicity at 10 µM is -4.03%. Then `CC(NC(=O)N(C)Cc1ccsc1)c1ccc2c(c1)OCO2` (configuration not stated), with -10.6%; and `CN(C)c1ccc(CCNC(=O)NCc2ccc(N(C)C)nc2)cc1`, with -11.2%; and `CCOc1ncccc1NC(=O)NC1CCN(S(C)(=O)=O)CC1`, with -7.96%. Regarding `c1cnc(N2CCOCC3(C2)CN(c2nccs2)CCO3)nc1` (configuration not stated), the cytotoxicity at 10 µM was -104%. In the case of `Cn1cc(CNC2CC3(CCN(S(C)(=O)=O)CC3)c3ccccc32)cn1` (configuration not stated), the cytotoxicity at 10 µM was -110%. As for `COCC1CN(Cc2ccncc2)Cc2nnn(CC3CC3)c21` (configuration not stated), the cytotoxicity at 10 µM was -5.91%. Regarding `Cn1ccnc1CN1CC[C@@H](NS(C)(=O)=O)[C@@H]1Cc1ccccc1`, the cytotoxicity at 10 µM is -77.2%. Take `Cn1cnc2c1C(COCC1CCOCC1)CN(C(=O)C1CC=CC1)C2` (configuration not stated): the cytotoxicity at 10 µM is -75.5%. Regarding `c1ccc(N2CCCC3(CCN(Cc4cccs4)C3)C2)nc1` (configuration not stated), the cytotoxicity at 10 µM is 12.7%. Then `CN(C)S(=O)(=O)N1C[C@H]2CC[C@@H](C1)N(Cc1ccc3nsnc3c1)C2`, with -7.7%; and `CCCn1cc2nc(N3CCCC3)[nH]cc-2c1=O`, with 2.13%.
